# Reference: ChEMBL document CHEMBL1649256, “Comparison of assessment of oxygen consumption, Etest, and CLSI M38-A2 broth microdilution methods for evaluation of the susceptibility of Aspergillus fumigatus to posaconazole” (2009)
# How the values were obtained:
# Format in all cases: functional
# Aspergillus fumigatus [1] = assay: Antimicrobial activity against Aspergillus fumigatus isolate 32 after 48 hrs by Etest; conditions: isolate 32, 48 h
# In short: (§1)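 Posaconazole Etest strips on RPMI 1640 agar with 2% glucose, pH 7.0, run per the strip maker's instructions. Incubated at 35°C. MIC read at 24 h and at 48 h, matching the time in each line.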
# Aspergillus fumigatus [2] = assay: Antimicrobial activity against Aspergillus fumigatus isolate 17 by CLSI M38-A2 broth microdilution method
# In short: (§2)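 Posaconazole broth microdilution follows CLSI M38-A2. The MIC is the lowest concentration with no visible growth at 48 h. Candida parapsilosis ATCC 22019 and Candida krusei ATCC 6258 were included as QC strains in every run.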
# Aspergillus fumigatus [3] = assay: Antimicrobial activity against Aspergillus fumigatus isolate 24 by CLSI M38-A2 broth microdilution method
# In short: (§3)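 Reference broth microdilution per CLSI M38-A2. MIC read as absence of visible growth at 48 h. C. parapsilosis ATCC 22019 and C. krusei ATCC 6258 QC strains run in each test session.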
# Aspergillus fumigatus [4] = assay: Antimicrobial activity against Aspergillus fumigatus isolate 6 by oxygen consumption method
# Aspergillus fumigatus [5] = assay: Antimicrobial activity against Aspergillus fumigatus isolate 22 by CLSI M38-A2 broth microdilution method; in short: as §3
# Aspergillus fumigatus [6] = assay: Antimicrobial activity against Aspergillus fumigatus isolate 2 after 24 hrs by Etest; conditions: isolate 2, 24 h
# In short: (§4)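 Posaconazole Etest strips placed on RPMI 1640 agar with 2% glucose, pH 7.0, and run per the strip maker's instructions. Incubation at 35°C, with the MIC read at 24 h and at 48 h.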
# Aspergillus fumigatus [7] = assay: Antimicrobial activity against Aspergillus fumigatus isolate 33 after 24 hrs by Etest; conditions: isolate 33, 24 h; in short: as §1
# Aspergillus fumigatus [8] = assay: Antimicrobial activity against Aspergillus fumigatus isolate 29 by oxygen consumption method
# In short: (§5)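 Conidial suspension in RPMI 1640 broth, 1.5 ml, with two drug concentrations (0.25 and 2 μg/ml). Tubes agitated 12 h at 37°C in a biological oxygen monitor. Available oxygen monitored continuously and quantified to assign the MIC.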
# Aspergillus fumigatus [9] = assay: Antimicrobial activity against Aspergillus fumigatus isolate 5 by oxygen consumption method
# Aspergillus fumigatus [10] = assay: Antimicrobial activity against Aspergillus fumigatus isolate 27 after 48 hrs by Etest; conditions: isolate 27, 48 h
# In short: (§6)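 Etest strips on RPMI 1640 agar with 2% glucose, pH 7.0, run per manufacturer's instructions. Incubated at 35°C; MIC read at 48 h.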
# Aspergillus fumigatus [11] = assay: Antimicrobial activity against Aspergillus fumigatus isolate 12 after 48 hrs by Etest; conditions: isolate 12, 48 h; in short: as §4
# Aspergillus fumigatus [12] = assay: Antimicrobial activity against Aspergillus fumigatus isolate 49 after 48 hrs by Etest; conditions: isolate 49, 48 h
# Aspergillus fumigatus [13] = assay: Antimicrobial activity against Aspergillus fumigatus isolate 32 by CLSI M38-A2 broth microdilution method
# In short: (§7)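 CLSI M38-A2 broth microdilution with posaconazole. MIC taken as the lowest concentration with no visible growth at 48 h. C. parapsilosis ATCC 22019 and C. krusei ATCC 6258 were included as QC strains in every run.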
# Aspergillus fumigatus [14] = assay: Antimicrobial activity against Aspergillus fumigatus isolate 38 after 48 hrs by Etest; conditions: isolate 38, 48 h; in short: as §1
# Aspergillus fumigatus [15] = assay: Antimicrobial activity against Aspergillus fumigatus isolate 20 after 48 hrs by Etest; conditions: isolate 20, 48 h; in short: as §4
# Aspergillus fumigatus [16] = assay: Antimicrobial activity against Aspergillus fumigatus isolate 22 after 48 hrs by Etest; conditions: isolate 22, 48 h; in short: as §6
# Aspergillus fumigatus [17] = assay: Antimicrobial activity against Aspergillus fumigatus isolate 1 after 48 hrs by Etest; conditions: isolate 1, 48 h; in short: as §4
# Aspergillus fumigatus [18] = assay: Antimicrobial activity against Aspergillus fumigatus isolate 45 by CLSI M38-A2 broth microdilution method
# Aspergillus fumigatus [19] = assay: Antimicrobial activity against Aspergillus fumigatus isolate 9 by CLSI M38-A2 broth microdilution method
# Aspergillus fumigatus [20] = assay: Antimicrobial activity against Aspergillus fumigatus isolate 42 after 48 hrs by Etest; conditions: isolate 42, 48 h; in short: as §1
# Aspergillus fumigatus [21] = assay: Antimicrobial activity against Aspergillus fumigatus isolate 15 by CLSI M38-A2 broth microdilution method; in short: as §2
# Aspergillus fumigatus [22] = assay: Antimicrobial activity against Aspergillus fumigatus isolate 22 after 24 hrs by Etest; conditions: isolate 22, 24 h
# In short: (§8)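 Etest strips on RPMI 1640 agar with 2% glucose, pH 7.0, run per manufacturer's instructions. Incubated at 35°C; MIC read at 24 h.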
# Aspergillus fumigatus [23] = assay: Antimicrobial activity against Aspergillus fumigatus isolate 2 after 48 hrs by Etest; conditions: isolate 2, 48 h; in short: as §4
# Aspergillus fumigatus [24] = assay: Antimicrobial activity against Aspergillus fumigatus isolate 14 by oxygen consumption method
# In short: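 Conidial suspension in RPMI 1640 broth with posaconazole at 0.25 and 2 μg/ml. Tubes agitated 12 h at 37°C in a biological oxygen monitor. Available oxygen was monitored continuously, and the MIC was assigned from the oxygen quantification.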
# Aspergillus fumigatus [25] = assay: Antimicrobial activity against Aspergillus fumigatus isolate 29 after 24 hrs by Etest; conditions: isolate 29, 24 h; in short: as §8
# Aspergillus fumigatus [26] = assay: Antimicrobial activity against Aspergillus fumigatus isolate 20 by CLSI M38-A2 broth microdilution method; in short: as §3
# Aspergillus fumigatus [27] = assay: Antimicrobial activity against Aspergillus fumigatus isolate 1 after 24 hrs by Etest; conditions: isolate 1, 24 h; in short: as §4
# Aspergillus fumigatus [28] = assay: Antimicrobial activity against Aspergillus fumigatus isolate 28 by oxygen consumption method; in short: as §5
# Aspergillus fumigatus [29] = assay: Antimicrobial activity against Aspergillus fumigatus isolate 30 by CLSI M38-A2 broth microdilution method; in short: as §3
# Aspergillus fumigatus [30] = assay: Antimicrobial activity against Aspergillus fumigatus isolate 40 by CLSI M38-A2 broth microdilution method; in short: as §7
# Aspergillus fumigatus [31] = assay: Antimicrobial activity against Aspergillus fumigatus isolate 24 by oxygen consumption method; in short: as §5
# Aspergillus fumigatus [32] = assay: Antimicrobial activity against Aspergillus fumigatus isolate 16 after 24 hrs by Etest; conditions: isolate 16, 24 h; in short: as §4
# Aspergillus fumigatus [33] = assay: Antimicrobial activity against Aspergillus fumigatus isolate 31 after 24 hrs by Etest; conditions: isolate 31, 24 h; in short: as §8
# Aspergillus fumigatus [34] = assay: Antimicrobial activity against Aspergillus fumigatus isolate 23 by CLSI M38-A2 broth microdilution method; in short: as §3
# Aspergillus fumigatus [35] = assay: Antimicrobial activity against Aspergillus fumigatus isolate 35 after 24 hrs by Etest; conditions: isolate 35, 24 h; in short: as §1
# Aspergillus fumigatus [36] = assay: Antimicrobial activity against Aspergillus fumigatus isolate 4 by oxygen consumption method
# In short: (§9)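 Conidial suspension in RPMI 1640 broth, tested at two posaconazole levels (0.25 and 2 μg/ml). Agitated for 12 h at 37°C in a biological oxygen monitor. MIC derived from continuous monitoring and quantification of the available oxygen.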
# Aspergillus fumigatus [37] = assay: Antimicrobial activity against Aspergillus fumigatus isolate 34 after 48 hrs by Etest; conditions: isolate 34, 48 h; in short: as §1
# Aspergillus fumigatus [38] = assay: Antimicrobial activity against Aspergillus fumigatus isolate 36 by oxygen consumption method; in short: as §9
# Aspergillus fumigatus [39] = assay: Antimicrobial activity against Aspergillus fumigatus isolate 14 after 24 hrs by Etest; conditions: isolate 14, 24 h; in short: as §4
# Aspergillus fumigatus [40] = assay: Antimicrobial activity against Aspergillus fumigatus isolate 46 by CLSI M38-A2 broth microdilution method
# Aspergillus fumigatus [41] = assay: Antimicrobial activity against Aspergillus fumigatus isolate 20 by oxygen consumption method; in short: as §5
# Aspergillus fumigatus [42] = assay: Antimicrobial activity against Aspergillus fumigatus isolate 27 by oxygen consumption method; in short: as §5
# Aspergillus fumigatus [43] = assay: Antimicrobial activity against Aspergillus fumigatus isolate 12 by CLSI M38-A2 broth microdilution method; in short: as §2
# Aspergillus fumigatus [44] = assay: Antimicrobial activity against Aspergillus fumigatus isolate 8 by oxygen consumption method
compound,measurement,setting,value
CC[C@@H]([C@H](C)O)n1ncn(-c2ccc(N3CCN(c4ccc(OC[C@@H]5CO[C@@](Cn6cncn6)(c6ccc(F)cc6F)C5)cc4)CC3)cc2)c1=O [POSACONAZOLE],MIC,Aspergillus fumigatus [1],0.25 µg/mL
same,MIC,Aspergillus fumigatus [2],0.125 µg/mL
same,MIC,Aspergillus fumigatus [3],0.125 µg/mL
same,MIC,Aspergillus fumigatus [4],≤ 0.25 µg/mL
same,MIC,Aspergillus fumigatus [5],0.125 µg/mL
same,MIC,Aspergillus fumigatus [6],0.5 µg/mL
same,MIC,Aspergillus fumigatus [7],0.25 µg/mL
same,MIC,Aspergillus fumigatus [8],≤ 0.25 µg/mL
same,MIC,Aspergillus fumigatus [9],≥ 0.5 µg/mL
same,MIC,Aspergillus fumigatus [10],0.25 µg/mL
same,MIC,Aspergillus fumigatus [11],0.5 µg/mL
same,MIC,Aspergillus fumigatus [12],0.5 µg/mL
same,MIC,Aspergillus fumigatus [13],0.125 µg/mL
same,MIC,Aspergillus fumigatus [14],0.125 µg/mL
same,MIC,Aspergillus fumigatus [15],0.25 µg/mL
same,MIC,Aspergillus fumigatus [16],0.25 µg/mL
same,MIC,Aspergillus fumigatus [17],8 µg/mL
same,MIC,Aspergillus fumigatus [18],0.125 µg/mL
same,MIC,Aspergillus fumigatus [19],0.25 µg/mL
same,MIC,Aspergillus fumigatus [20],0.125 µg/mL
same,MIC,Aspergillus fumigatus [21],0.06 µg/mL
same,MIC,Aspergillus fumigatus [22],0.25 µg/mL
same,MIC,Aspergillus fumigatus [23],1 µg/mL
same,MIC,Aspergillus fumigatus [24],≤ 0.25 µg/mL
same,MIC,Aspergillus fumigatus [25],0.25 µg/mL
same,MIC,Aspergillus fumigatus [26],0.125 µg/mL
same,MIC,Aspergillus fumigatus [27],8 µg/mL
same,MIC,Aspergillus fumigatus [28],≤ 0.25 µg/mL
same,MIC,Aspergillus fumigatus [29],0.125 µg/mL
same,MIC,Aspergillus fumigatus [30],0.125 µg/mL
same,MIC,Aspergillus fumigatus [31],≤ 0.25 µg/mL
same,MIC,Aspergillus fumigatus [32],0.125 µg/mL
same,MIC,Aspergillus fumigatus [33],0.06 µg/mL
same,MIC,Aspergillus fumigatus [34],0.125 µg/mL
same,MIC,Aspergillus fumigatus [35],0.25 µg/mL
same,MIC,Aspergillus fumigatus [36],≥ 0.5 µg/mL
same,MIC,Aspergillus fumigatus [37],≤ 0.03 µg/mL
same,MIC,Aspergillus fumigatus [38],≤ 0.25 µg/mL
same,MIC,Aspergillus fumigatus [39],0.25 µg/mL
same,MIC,Aspergillus fumigatus [40],0.125 µg/mL
same,MIC,Aspergillus fumigatus [41],≤ 0.25 µg/mL
same,MIC,Aspergillus fumigatus [42],≥ 0.5 µg/mL
same,MIC,Aspergillus fumigatus [43],0.125 µg/mL
same,MIC,Aspergillus fumigatus [44],≥ 0.5 µg/mL
